Experiments:
[1] = tested on: Rattus norvegicus; assay: Change in diastolic blood pressure after iv administration of 1600 ug/Kg in the presence of isoprenaline (agonist) in anesthetized rats; type: functional, Artery
Procedure, shortened: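 Urethane-anesthetized male Wistar rats (16 rats, two equal groups) received 400 or 1600 µg/kg compound iv. Cardiovascular responses to iv agonist boluses (noradrenaline 1 µg/kg, acetylcholine 2.50 µg/kg, adrenaline, isoprenaline) were measured before and after compound dosing. Peak responses are given as mean ± SE; p < 0.05 versus control mean.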

[2] = tested on: Rattus norvegicus; assay: Change in systolic blood pressure after iv administration of 1600 ug/Kg in the presence of isoprenaline (agonist) in anesthetized rats; type: functional, Artery
[3] = tested on: Rattus norvegicus; assay: Maximum rate of rise of the left ventricular isovolumetric pressure was measured after iv administration of 4.12 uM/Kg in anesthetized rats; type: functional, Heart left ventricle
[4] = tested on: Rattus norvegicus; assay: Change in systolic blood pressure after iv administration of 1600 ug/Kg in the presence of adrenaline (agonist) in anesthetized rats; type: functional, Artery
[5] = tested on: Rattus norvegicus; assay: Change in stroke volume after iv administration of 3200 ug/Kg in anesthetized rats; type: functional
Procedure, shortened: (§1)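 Male Wistar rats (299 ± 3 g) were anesthetized with ethylurethane ip, tracheally cannulated and breathing spontaneously, at 37 °C, and stabilized for 60 min. Doses of 50-3200 µg/kg (ratio 2.0) in saline were injected by femoral vein, 50 µL each. Recordings: femoral arterial BP, electromagnetic abdominal-aortic flow, SV from integrated pulsatile flow, polygraphic RF. Peak changes, mean ± SE, n = 12 (n = 7 at 3200).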

[6] = tested on: Rattus norvegicus; assay: Change in systolic blood pressure after iv administration of 100 ug/Kg in anesthetized rats; type: functional, Artery; procedure, shortened: as §1
[7] = tested on: Rattus norvegicus; assay: Change in heart rate after iv administration of 1600 ug/kg compound (treatment with papaverine(1 mg/kg/min, iv))in anesthetized rats; type: functional
Procedure, shortened: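 In anesthetized male Wistar rats, responses to iv compound (200–1600 µg/kg, ratio 2.0) were measured alone and under three pretreatments: continuous iv papaverine infusion (1 mg/kg/min), ip reserpine (5 mg/kg/day for 2 days), or iv hexamethonium (5 mg/kg). Peak changes are given as mean ± SE, n = 6 per group; p < 0.05 versus control.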

[8] = tested on: Rattus norvegicus; assay: Change in heart rate after iv administration of 1600 ug/Kg in anesthetized rats; type: functional
Procedure, shortened: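 Adult male Wistar rats under ip ethylurethane (10% w/v in saline, 1 mL/kg) with tracheal cannula and spontaneous breathing, kept at 37 °C. Arterial BP was recorded by femoral artery catheter; compound in saline (50 µL) was given via femoral vein at 50–3200 µg/kg, ratio 2.0. Peak change is given as mean ± SE, n = 12 (n = 7 at 3200 µg/kg).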

In the case of `COc1ccc(C2C(c3ccc(OC)c(OC)c3)[C@H](C(=O)NCCCC/N=C(\N)NCC=C(C)C)[C@@H]2C(=O)NCCCC/N=C(\N)NCC=C(C)C)cc1OC` (stereo partly specified) [CARACASANDIAMIDE], the BP [1] is reported as -66 mmHg, the BP [2] is reported as -43 mmHg and the dP/dt [3] is reported as 3991 mmHg s-1. For the same compound, the BP [4] was 14 mmHg, the “Change in stroke volume” value [5] was -58% and the Stroke volume [5] was -117 µL. For the same compound, the BP [6] was 12 mmHg, the “Change in BP” value [6] was 12% and the Heart rate [7] was -31 beats min-1. For the same compound, the “Change in heart rate” value [8] was -8% and the Heart rate [8] was -30 beats min-1.

Source: ChEMBL document CHEMBL1132342, “Novel hypotensive agents from Verbesina caracasana. 6. Synthesis and pharmacology of caracasandiamide” (1999)
